Measurements published in ChEMBL document CHEMBL1149129, “Design and synthesis of 3'- and 5'-O-(3-benzenesulfonylfuroxan-4-yl)-2'-deoxyuridines: biological evaluation as hybrid nitric oxide donor-nucleoside anticancer agents” (2004).

Columns and labels:
[1] = tested on: 143B; test: In vitro cell cytotoxicity was determined against 143B cell line; type: functional; settings: Homo sapiens
Summary of the method: (§1)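 Human 143B or 143B-LTK cells were grown in complete MEME with 10% FBS and seeded at 8×10^2 cells/well. After 24 h at 37 °C in 5% CO2, compound in medium was added and cells were incubated 3 days. Viability was read by MTT (4 h), with formazan dissolved in DMSO and A540 corrected for blanks. CC50 is the concentration cutting A540 to 50% of control (mean, n = 6).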

[2] = tested on: 143B; test: In vitro cell cytotoxicity was determined against 143B-LTK cell line; type: functional; settings: Homo sapiens; summary of the method: as §1
[3] = tested on: EMT6; test: In vitro cell cytotoxicity was determined against EMT-6 cell line; type: functional; settings: Mus musculus
Summary of the method: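 Murine EMT-6 cells in complete Waymouth medium with 12.5% FBS were plated at 8×10^2 cells/well and preincubated 24 h (37 °C, 5% CO2). Compound in medium was then given for 3 days. MTT reduction was measured over 4 h, with DMSO solubilization and blank-corrected absorbance at 540 nm. CC50 is the concentration reducing A540 to 50% of control (mean, n = 6).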

[4] = tested on: KBALB cell line; test: In vitro cell cytotoxicity was determined against KBALB cell line; type: functional; settings: Mus musculus
Summary of the method: (§2)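 Murine KBALB or KBALB-STK cells, or Hs578Bst human fibroblasts, were grown in complete DMEM with 10% FBS and seeded at 8×10^2 cells/well. After 24 h at 37 °C in 5% CO2, compound in medium was added for 3 days. MTT was added for 4 h, formazan dissolved in DMSO, and blank-corrected A540 read. CC50 is 50% of control A540 (mean, n = 6).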

[5] = tested on: KBALB-STK; test: In vitro cell cytotoxicity was determined against KBALB-STK cell line; type: functional; settings: Mus musculus; summary of the method: as §2
[6] = In vitro percent nitric oxide released from the test compound was determined as the percent of nitrite (NO2-) produced in phosphate buffered saline at 16 hr; type: functional
Summary of the method: (§3)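 Compound (2 mM solution) in 0.1 M phosphate buffer, pH 7.4, without L-cysteine was incubated at 37 °C for 1 or 16 h in the absence of air. It was then exposed to air for 10 min at 25 °C and mixed with an equal volume of Griess reagent (sulfanilamide/N-naphthylethylenediamine). A540 was read after 10 min. Percent NO, as nitrite, came from a 0–100 µM sodium nitrite standard curve (±SEM, n = 3).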

[7] = In vitro percent nitric oxide released from the test compound was determined as the percent of nitrite (NO2-) produced in phosphate buffered saline at 1 hr; type: functional; summary of the method: as §3
[8] = In vitro percent nitric oxide released from the test compound was determined as the percent of nitrite (NO2-) produced in the present of L-cysteine in Phosphate buffer saline at 16 hr; type: functional
Summary of the method: (§4)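 Equal volumes of 0.2 mM compound and freshly prepared 3.6 mM L-cysteine, each in 0.1 M phosphate buffer, pH 7.4, were mixed and incubated at 37 °C for 1 or 16 h in the absence of air. After 10 min air exposure at 25 °C, an equal volume of Griess reagent was added and A540 read after 10 min. Nitrite was quantified against a 0–100 µM NaNO2 curve (±SEM, n = 3).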

[9] = In vitro percent nitric oxide released from the test compound was determined as the percent of nitrite (NO2-) produced in the present of L-cysteine in Phosphate buffer saline at 1 hr; type: functional; summary of the method: as §4
[10] = tested on: Hs578Bst (Homo sapiens); test: In vitro cell cytotoxicity was determined against Hs 578.Bst cell line

SMILES	CC50 [1] [µM]	CC50 [2] [µM]	CC50 [3] [nM]	CC50 [4] [nM]	CC50 [5] [nM]	NO release [6] [%]	NO release [7] [%]	NO release [8] [%]	NO release [9] [%]	CC50 [10] [µM]
Cc1cn([C@H]2C[C@H](O)[C@@H](COc3no[n+]([O-])c3S(=O)(=O)c3ccccc3)O2)c(=O)[nH]c1=O	3.6	5.6	2000	2800	4800	2.2	2.2	36.8	20.9	6.8
O=c1[nH]c(=O)n([C@H]2C[C@H](O)[C@@H](COc3no[n+]([O-])c3S(=O)(=O)c3ccccc3)O2)cc1F	3.2	2	60	48	60	0.7	0.8	68.7	41.6	0.076
Cc1cn([C@H]2C[C@H](Oc3no[n+]([O-])c3S(=O)(=O)c3ccccc3)[C@@H](CO)O2)c(=O)[nH]c1=O	0.72	0.88	2400	560	1000	0.4	1.4	77.3	39.5	2
O=c1[nH]c(=O)n([C@H]2C[C@H](Oc3no[n+]([O-])c3S(=O)(=O)c3ccccc3)[C@@H](CO)O2)cc1I	0.56	1.3	80	380	400	0.4	1.2	74.8	39.8	0.8
O=c1ccn([C@H]2C[C@H](O)[C@@H](COc3no[n+]([O-])c3S(=O)(=O)c3ccccc3)O2)c(=O)[nH]1	3.3	6.3	750	4600	5400	0.2	1.5	77.9	46	4.8
O=c1[nH]c(=O)n([C@H]2C[C@H](Oc3no[n+]([O-])c3S(=O)(=O)c3ccccc3)[C@@H](CO)O2)cc1C(F)(F)F	0.52	0.48	880	3200	2000	0.4	0.3	78.5	48.3	4.4
O=c1[nH]c(=O)n([C@H]2C[C@H](O)[C@@H](COc3no[n+]([O-])c3S(=O)(=O)c3ccccc3)O2)cc1I	0.54	0.71	1000	920	920	9.9	9.8	71.9	28.3	0.8
O=c1[nH]c(=O)n([C@H]2C[C@H](O)[C@@H](CO)O2)cc1I [IDOXURIDINE]	90	100	0.009	0.06	0.088	–	–	–	–	–
O=c1ccn([C@H]2C[C@H](Oc3no[n+]([O-])c3S(=O)(=O)c3ccccc3)[C@@H](CO)O2)c(=O)[nH]1	0.96	2.9	80	790	1700	0.2	0.9	85.8	45.6	4.8
O=c1[nH]c(=O)n([C@H]2C[C@H](O)[C@@H](CO)O2)cc1F [FLOXURIDINE]	–	–	–	95000	100000	–	–	–	–	–
O=[N+]([O-])O[C@H]1CO[C@H]2[C@@H]1OC[C@H]2O[N+](=O)[O-] [ISOSORBIDE DINITRATE]	7000	7400	380000	97000	10000	24	3.5	2.6	1.9	–
O=c1[nH]c(=O)n([C@H]2C[C@H](Oc3no[n+]([O-])c3S(=O)(=O)c3ccccc3)[C@@H](CO)O2)cc1F	0.24	0.84	2000	2000	840	0.2	0.4	73.9	41.5	4.4
COc1no[n+]([O-])c1S(=O)(=O)c1ccccc1	0.07	0.32	560	480	440	1	1.1	44.8	12.3	0.68
Cc1cn([C@H]2C[C@H](O)[C@@H](CO)O2)c(=O)[nH]c1=O [DOXRIBTIMINE]	600	700	–	970000	650000	–	–	–	–	–
O=S(=O)(c1ccccc1)c1no[n+]([O-])c1S(=O)(=O)c1ccccc1	0.04	0.028	100	520	600	0.4	0.2	38.8	22.7	0.1
